Series [1] deals with T1, CYP450 1A2 (Homo sapiens, UniProt P05177).
T1 sequence (P05177 1-516): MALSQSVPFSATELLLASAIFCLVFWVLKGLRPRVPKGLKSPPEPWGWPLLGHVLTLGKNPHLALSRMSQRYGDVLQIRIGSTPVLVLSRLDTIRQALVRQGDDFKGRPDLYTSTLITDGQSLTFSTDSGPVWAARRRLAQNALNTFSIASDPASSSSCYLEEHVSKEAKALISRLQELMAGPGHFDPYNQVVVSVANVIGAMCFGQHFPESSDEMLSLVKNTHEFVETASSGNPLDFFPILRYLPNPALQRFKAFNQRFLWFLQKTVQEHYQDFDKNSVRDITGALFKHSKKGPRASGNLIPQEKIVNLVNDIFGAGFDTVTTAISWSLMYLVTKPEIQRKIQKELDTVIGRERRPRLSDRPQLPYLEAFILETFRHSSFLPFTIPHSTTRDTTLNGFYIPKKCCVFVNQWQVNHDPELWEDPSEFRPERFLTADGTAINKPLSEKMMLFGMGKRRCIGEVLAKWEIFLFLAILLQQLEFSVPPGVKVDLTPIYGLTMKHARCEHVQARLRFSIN
As to the kind of experiment: CYP450 inhibition, recombinant isoform. Format: in vitro ADME. The method in brief: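 Recombinant human CYP450 isoforms were incubated with isoform-specific probe substrates; for CYP3A4 these were midazolam and testosterone. Inhibition was quantified by LC-MS/MS analysis of probe-substrate turnover.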

Series [2] in a line: Necropsy, histopathology and weight gain in chronically treated PSAPP mice. Format: in vivo, mouse. Particulars: chronic 25 mg/kg/d, 3 mo. The method in brief: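 Female PSAPP mice, 9–10 per group, were dosed with vehicle (PEG 400/water/Tween 20) or test compound 25 mg/kg/d by oral gavage for 3 mo. Body weight was recorded three times weekly to monitor weight gain. Necropsy and histopathology followed the treatment period.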

Take `COc1nc(-c2cc(C)c(N[C@@H](C)c3cc(F)cc(F)c3)nn2)ccc1-n1cnc(C)c1` [Compound 2, (S)-N-(1-(3,5-difluorophenyl)ethyl)-6-(6-methoxy-5-(4-methyl-1H-imidazol-1-yl)pyridin-2-yl)-4-methylpyridazin-3-amine]: the IC50 (usually the concentration at which inhibition is half-maximal) in series [1] is 12 µM. Further, the “full-body necropsy and histopathology” value in series [2] is reported as “no overt evidence of toxicity”. In addition, the weight gain result in series [2] (data not shown) was “no significant effect on weight gain”.

Source of the values: publication PMC7931646 (The Journal of Experimental Medicine, 2021).
